Measurements reported in ChEMBL document CHEMBL1123671, “1-Aryl-2-(aminomethyl)cyclopropanecarboxylic acid derivatives. A new series of potential antidepressants” (J Med Chem, 1987).

How the values were obtained:
[1] = species on record: Mus musculus; experiment: Percent increase of the diameter of the test pupil (% mydriasis) in comparison with that of the control pupil.; assay type: functional
How it was run: (§1)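 One drop (0.1 mL) of a 1% aqueous solution instilled into the left eye of 10 mice; right eye as untreated control. Both pupil diameters measured by ocular micrometer; mean mydriasis given as percent increase of test pupil diameter over control pupil.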

[2] = tested on: Mus musculus; experiment: Ability to kill 50% of the animals (administered orally), after sublethal dose of yohimbine (25 mg/Kg) when given subcutaneously.; assay type: functional
[3] = tested on: Mus musculus; experiment: Antagonism of tetrabenazine-induced ptosis in mice was evaluated after oral administration; assay type: functional
How it was run: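 Mice dosed orally at various doses (highest 30 mg/kg) 30 min before tetrabenazine 40 mg/kg ip. Blepharoptosis scored 0–2 thirty minutes after tetrabenazine. Group score sums expressed as percentage.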

[4] = Ability to kill 50% of the animals after 24h, when administered perorally; assay type: ADME, organism-based; conditions: mouse, in vivo, po
[5] = tested on: Mus musculus; experiment: Potentiation of 5-hydroxytryptophan-induced head twitch in mice after oral administration; assay type: functional
[6] = species on record: Mus musculus; experiment: % increase of the diameter of the test pupil (% mydriasis) in comparison with that of the control pupil.; assay type: functional, organism-based; how it was run: as §1
[7] = tested on: Mus musculus; experiment: Compound was tested for its ability to kill 50% of the animals after 24h, when administered perorally; assay type: functional; conditions: po

Compound | Mydriasis [1] | ED50 [2] | ED50 [3] | LD50 at 24 h [4] | ED50 [5] | Mydriasis [6] | LD50 [7]
CC(C)OC(=O)[C@@]1(c2ccc(Cl)cc2)CC1CN.Cl (stereo not given in full) | 23% | 2 mg/kg | 8 mg/kg | 255 mg/kg | 50 mg/kg | – | –
CCOC(=O)[C@@]1(c2ccc(F)cc2)CC1CN(C)C.Cl (stereo not given in full) | 76% | 12 mg/kg | 8 mg/kg | 562 mg/kg | – | – | –
CCOC(=O)[C@@]1(c2ccc(Cl)cc2)CC1CN(C)C.Cl (stereo not given in full) | 24% | 2 mg/kg | 6 mg/kg | 422 mg/kg | 35 mg/kg | – | –
CCN(CC)C(=O)[C@]1(c2ccccc2)C[C@@H]1CN.Cl [1R,2S-MILNACIPRAN HYDROCHLORIDE] | – | > 100 mg/kg | > 30 mg/kg | 562 mg/kg | > 100 mg/kg | Not significant | –
CC(C)OC(=O)[C@@]1(c2ccccc2)CC1CN.Cl (stereo not given in full) | 20% | 18 mg/kg | – | 100 mg/kg | 54 mg/kg | – | –
CCOC(=O)[C@@]1(c2ccccc2)CC1CN.Cl (stereo not given in full) | 33% | 100 mg/kg | 30 mg/kg | 316 mg/kg | 73 mg/kg | – | –
CN(C)CCCN1c2ccccc2CCc2ccc(Cl)cc21 [CLOMIPRAMINE] | 38% | 5 mg/kg | 9 mg/kg | 556 mg/kg | 37 mg/kg | – | –
CNCCCN1c2ccccc2CCc2ccccc21 [DESIPRAMINE] | 46% | 2 mg/kg | 3 mg/kg | 572 mg/kg | > 100 mg/kg | – | –
CCOC(=O)[C@@]1(c2ccccc2)CC1CNCc1ccccc1.Cl (stereo not given in full) | 16% | > 30 mg/kg | – | 316 mg/kg | – | – | –
CCOC(=O)[C@@]1(c2ccccc2)CC1CN(C)CCc1ccccc1.Cl (stereo not given in full) | 30% | 15 mg/kg | > 30 mg/kg | 1000 mg/kg | > 30 mg/kg | – | –
CCCCN(CCCC)C(=O)[C@@]1(c2ccccc2)CC1CN.O=C(O)C(=O)O (stereo not given in full) | – | > 100 mg/kg | > 30 mg/kg | 562 mg/kg | > 100 mg/kg | Not significant | –
CCCN(CCC)C(=O)[C@@]1(c2ccccc2)CC1CN.O=C(O)C(=O)O (stereo not given in full) | 27% | 9 mg/kg | 5.5 mg/kg | 100 mg/kg | – | – | –
CCOC(=O)[C@@]1(c2ccccc2)CC1CN1CCCC1.Cl (stereo not given in full) | 53% | > 100 mg/kg | – | 562 mg/kg | – | – | –
C=CCOC(=O)[C@@]1(c2ccccc2)CC1CN(C)C.O=C(O)/C=C/C(=O)O (stereo not given in full) | 44% | 16 mg/kg | – | 1000 mg/kg | – | – | –
CCN(CC)C(=O)[C@]1(c2ccc(F)cc2)CC1CN.Cl (stereo not given in full) | – | 5 mg/kg | 10 mg/kg | 422 mg/kg | 50 mg/kg | Not significant | –
CC(C)N(C(=O)[C@@]1(c2ccccc2)CC1CN)C(C)C.Cl (stereo not given in full) | – | 15 mg/kg | 30 mg/kg | 100 mg/kg | > 30 mg/kg | Not significant | –
CCN(CC)C(=O)[C@]1(c2cccc(Cl)c2)CC1CN.Cl (stereo not given in full) | – | 3 mg/kg | 0.9 mg/kg | 100 mg/kg | > 10 mg/kg | Not significant | –
CCOC(=O)[C@@]1(c2ccccc2)CC1CN(CCO)CCO.O=C(O)/C=C\C(=O)O (stereo not given in full) | – | > 100 mg/kg | – | > 1000 mg/kg | – | Not significant | –

Compound | Mydriasis [1] | ED50 [2] | ED50 [3] | LD50 at 24 h [4] | ED50 [5] | Mydriasis [6] | LD50 [7]
CCN(CC)C(=O)[C@]1(c2ccccc2)C[C@H]1CN.Cl | – | 0.5 mg/kg | 0.5 mg/kg | 237 mg/kg | > 100 mg/kg | Not significant | –
CCOC(=O)[C@@]1(c2ccccc2)CC1CN(C(C)C)C(C)C.O=C(O)/C=C\C(=O)O (stereo not given in full) | 49% | 70 mg/kg | – | 750 mg/kg | – | – | –
CCN(CC)C(=O)[C@]1(c2ccc(Cl)cc2)CC1CN.Cl (stereo not given in full) | 11% | 3 mg/kg | 9 mg/kg | 422 mg/kg | > 100 mg/kg | – | –
CCCCN(C)CC1C[C@@]1(C(=O)OCC)c1ccccc1.Cl (stereo not given in full) | 61% | 27 mg/kg | – | 255 mg/kg | – | – | –
CCOC(=O)[C@@]1(c2ccccc2)CC1CN(C)C.Cl (stereo not given in full) | 40% | 10 mg/kg | 1.4 mg/kg | > 1000 mg/kg | – | – | –
CCOC(=O)[C@@]1(c2ccccc2)CC1CNC.Cl (stereo not given in full) | 62% | 30 mg/kg | – | 562 mg/kg | – | – | –
CCOC(=O)[C@@]1(c2ccccc2)CC1CN(C)CCO.O=C(O)/C=C/C(=O)O (stereo not given in full) | 23% | 56 mg/kg | – | > 1000 mg/kg | – | – | –
CCNC(=O)[C@@]1(c2ccccc2)CC1CN.O=C(O)C(=O)O (stereo not given in full) | – | 19 mg/kg | > 30 mg/kg | 316 mg/kg | > 100 mg/kg | Not significant | –
Cl.NCC1C[C@@]1(C(=O)O)c1ccccc1 (stereo not given in full) | – | > 100 mg/kg | > 30 mg/kg | > 1000 mg/kg | > 100 mg/kg | Not significant | –
NCC1C[C@@]1(C(=O)N1CCCC1)c1ccccc1.O=C(O)C(=O)O (stereo not given in full) | 12% | 48 mg/kg | 20 mg/kg | 562 mg/kg | > 100 mg/kg | – | –
CCN(CC)C(=O)[C@@]1(c2ccccc2)CC1CNC.O=C(O)C(=O)O (stereo not given in full) | – | 4 mg/kg | 13 mg/kg | 316 mg/kg | > 100 mg/kg | Not significant | –
COC(=O)[C@@]1(c2ccccc2)CC1CN(C)C.Cl (stereo not given in full) | 60% | 29 mg/kg | 30 mg/kg | 750 mg/kg | – | – | –
CC(C)OC(=O)[C@@]1(c2ccccc2)CC1CN(C)C.Cl (stereo not given in full) | 73% | 18 mg/kg | 7 mg/kg | 422 mg/kg | – | – | –
CCCCCCN(CCCCCC)C(=O)[C@@]1(c2ccccc2)CC1CN.O=C(O)C(=O)O (stereo not given in full) | – | > 100 mg/kg | > 30 mg/kg | – | > 1000 mg/kg | Not significant | > 1000 mg/kg
Cc1ccc([C@]2(C(=O)OC(C)C)CC2CN)cc1.Cl (stereo not given in full) | – | 30 mg/kg | 17 mg/kg | 1000 mg/kg | 100 mg/kg | Not significant | –
CN(C)CCCN1c2ccccc2CCc2ccccc21 [IMIPRAMINE] | 61% | 7 mg/kg | 5 mg/kg | – | 60 mg/kg | – | –
CCCOC(=O)[C@@]1(c2ccccc2)CC1CN(C)C.O=C(O)/C=C/C(=O)O (stereo not given in full) | 55% | 25 mg/kg | 30 mg/kg | 562 mg/kg | > 100 mg/kg | – | –
CCOC(=O)[C@@]1(c2ccc(OC)cc2)CC1CN(C)C.Cl (stereo not given in full) | 38% | > 30 mg/kg | – | 562 mg/kg | – | – | –
